RAD54 inh: RAD54 (human) branch migration inhibition. Q92698. RAD54 Holliday junction branch migration, FAM/BHQ fluorescence. inhibition, % at 10.4 µM. 360,000 compounds, 0.14% hits. AID 602329;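 active = mean normalized replicate activity at least 40 and at least half of replicates scoring 40 or more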;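 also: 0% = median of neutral control wells and 100% = median of positive control wells; inhibitors cause a drop in the FAM fluorescence signal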
UBC13 inh: inhibitors of human UBC13 polyubiquitin chain formation | P61088 | TR-FRET | inhibition, % at 20 µM | 330,000 compounds, 0.47% hits | AID 485273; in the data active = inhibition above about 45%, passing the limit was not always enough
Target sequence (P61088 whole entry, looked up): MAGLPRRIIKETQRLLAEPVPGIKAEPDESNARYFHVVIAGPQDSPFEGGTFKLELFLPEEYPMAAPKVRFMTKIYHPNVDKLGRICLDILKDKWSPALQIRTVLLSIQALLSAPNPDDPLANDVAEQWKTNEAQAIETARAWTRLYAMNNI
Neddylation inh: blocks human cullin neddylation; P61081+Q13564; calls only at 25 µM; TR-FRET cullin neddylation, biochemical; 360,000 compounds, 0.58% hits; in the data active = inhibition above about 36%
RAD52 inh: RAD52 (human) annealing inhibition; recombinant RAD52 DNA annealing, FRET fluorescence; inhibition, % at 18.7 µM; 360,000 compounds, 0.46% hits;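 active = every replicate showing at least 50% inhibition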
Target sequence (P43351 whole entry, looked up): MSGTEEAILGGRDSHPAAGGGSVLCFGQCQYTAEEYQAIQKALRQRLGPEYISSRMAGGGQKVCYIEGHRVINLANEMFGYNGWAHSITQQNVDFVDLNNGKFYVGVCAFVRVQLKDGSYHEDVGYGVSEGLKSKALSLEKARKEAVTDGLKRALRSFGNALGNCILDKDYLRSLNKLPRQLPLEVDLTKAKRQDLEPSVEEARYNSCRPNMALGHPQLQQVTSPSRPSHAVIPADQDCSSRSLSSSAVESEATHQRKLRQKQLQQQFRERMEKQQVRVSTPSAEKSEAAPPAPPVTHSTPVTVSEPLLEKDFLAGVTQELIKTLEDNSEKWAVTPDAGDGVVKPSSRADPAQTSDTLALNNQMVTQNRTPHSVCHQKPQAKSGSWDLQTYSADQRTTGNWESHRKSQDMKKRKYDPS
FID counter: counter-screen for HCV NS3 helicase inhibitors: DNA intercalator displacement; inhibition, % at 7.9 µM; 290,000 compounds, 0.17% hits; DNA fluorescent intercalator displacement, fluorescence; AID 1845; in the data active = inhibition above about 37%;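 also: 0% = vehicle and 100% = reference compound; higher means more ethidium bromide displaced from hairpin DNA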
Apaf1 inhib: inhibitors of human Apaf-1 apoptosome; 330,000 compounds, 0.71% hits; reconstituted apoptosome caspase-3 activity, DEVD-Rh110 fluorescence; O14727; AID 489030; inhibition, % at 20 µM; active = inhibition of at least 40% at 20 µM;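 also: plate controls were DMSO wells for no effect and DEVD-CHO caspase inhibitor wells for full effect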
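Material: reconstituted apoptosome with Apaf-1, cytochrome c, caspase-9, procaspase-3, dATP; medium: pH 7.5 Hepes buffer with CHAPS, BSA, DTT; also added: cytochrome c and DEVD-Rh110 substrate; timing: 30 min plus 50 min, RT; signal: Rh110 fluorescence intensity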
* marks the source's active call; other numbers are inactive results; i = inactive; / = not tested or not shown; + = active, no number. In the library only some 1.6% were active in any assay of this set; here they are far more common.

SMILES	RAD54 inh	UBC13 inh	Neddylation inh	RAD52 inh	FID counter	Apaf1 inhib
Cc1nn(CC(=O)NCCCN2CCN(Cc3ccccc3)CC2)c(=O)c2cc(-c3ccccc3)nn12	5.5	24.1	i	-5.4	18.9	9.2
COc1ccc(CC2=CC(=O)c3ccccc3C2=O)cc1	3.3	-26.9	i	-31.7	0.5	49.6*
COc1ccc(CCNC(=O)COC(=O)/C=C/c2cc(OC)ccc2OC)cc1	-7.9	7.7	+	-13.2	/	10.3
CCN(CC)S(=O)(=O)c1ccc(O)c(NC(=O)c2cc(-c3cc(OC)c(OC)c(OC)c3)nc3ccccc23)c1	4.0	-16.9	+	/	-32.7	29.5
CC(=O)C1=C(O)C(=O)N(CCc2c[nH]c3ccccc23)C1c1ccc(C)cc1 (stereo not given)	/	6.8	i	-36.8	-42.6	4.3
Nc1cc(N)cc(-c2nc3ccccc3[nH]2)c1	/	-8.5	+	/	6.9	6.5
COc1ccc(CNC(=S)Nc2ccc3nc(N4CCOCC4)cc(C)c3c2)cc1	/	-1.9	/	-8.8	-4.5	5.9
COc1ccc(OCC(O)Cn2c(=N)n(Cc3ccccc3)c3ccccc32)cc1 (stereo not given)	22.6	18.7	i	/	48.2*	27.4
Oc1cccc(Nc2ncnc3c2oc2ccccc23)c1	/	0.9	+	8.0	-1.3	9.5
CCOC(=O)C1CCN(C(=O)c2c(C)oc3c2C(=O)c2ccccc2C3=O)CC1	2.0	-39.8	i	-325.1	-9.1	48.4*
CC(C)Cc1ccc(C(C)C(N)=NCCc2ccccc2)cc1 (stereo not given)	13.9	23.4	i	32.2	39.0*	7.5
C#CCOCCOCCOCCNc1nc(N2CCN(C(=O)CCCCCCCCCCNC(=O)[C@H](CCCCN)n3cc(CCO)nn3)CC2)nc(N2CCN(C(=O)CCCCCCCCCCNC(=O)[C@H](CCCN=C(N)N)n3cc(C[C@@H](C)CC)nn3)CC2)n1	6.2	125.2*	i	/	/	77.7*
CC(C)C(NC(=O)c1ccc(C(C)(C)C)cc1)C(=O)NCC(c1ccccc1)N(C)C (stereo not given)	/	8.3	i	12.7	36.8*	-3.7
CCOC(=O)COc1ccc2ccccc2c1/C=C/[N+](=O)[O-]	/	/	i	-2.5	2.7	/
COc1ccc(-c2n[nH]c(=S)n2-c2cc(OC)ccc2OC)cc1	3.4	2.7	i	-13.6	-15.0	-7.3
O=C(Nc1ccc(F)cc1)N1CCCCN2[C@H](CO)[C@H](c3ccc(-c4ccccc4F)cc3)[C@H]2C1	6.0	/	/	59.9*	/	/
NC(=O)c1c(NC(=O)c2cccc(N3C(=O)CCC3=O)c2)sc2c1CCCCC2	-10.2	12.2	+	-11.3	-5.8	-2.8
COc1cc(NCCCCCCCN)c2ncccc2c1	-0.8	-39.7	i	/	2.5	94.7*
COc1cc(Cl)c(NC2=CC(=O)C(=O)c3ccccc32)c(OC)c1	-5.7	-284.1	i	-23.0	/	91.9*
OC1=C(O)c2nc3cc(F)ccc3nc21	-9.9	-26.1	i	-20.5	38.1*	-9.7
O=C(C[C@H]1CC[C@H]2[C@@H](COC[C@H](O)CN2S(=O)(=O)c2ccccc2)O1)N1CCOCC1	11.0	/	/	3.1	/	/
CO[C@H]1CN(C)C(=O)c2ccc(NC(=O)Nc3ccc(Cl)c(Cl)c3)cc2OC[C@H](C)NC[C@@H]1C	-2.7	/	/	50.7*	/	/
CC1C=NC(S(=O)(=O)N2CC[C@@H]3[C@@H](CO)N(C)c4ccc(-c5ccccc5)cc4[C@@H]32)=N1 (stereo not given in full)	-0.7	/	/	-4.1	/	/
Cc1cc(C)c(Nc2cc(S(=O)(=O)O)c(N)c3c2C(=O)c2ccccc2C3=O)c(C)c1	/	/	i	/	44.4*	/
COc1ccc(CC(=O)Nc2ccccc2C(F)(F)F)cc1S(=O)(=O)N1CCOCC1	-8.0	/	i	-12.0	/	/
SMILES	RAD54 inh	UBC13 inh	Neddylation inh	RAD52 inh	FID counter	Apaf1 inhib
Cc1ccc(S(=O)(=O)Nc2ccc3c(c2)CC(=O)N([C@@H](C)CO)C[C@H](C)[C@@H](CN(C)C(=O)Nc2ccc4c(c2)OCO4)O3)cc1	-1.6	/	/	-9.0	/	/
CCCN1CCN(C(c2cc3cc(OCC)ccc3[nH]c2=O)c2nnnn2C2CCCCC2)CC1 (stereo not given)	/	17.0	+	/	13.1	-5.7
Cc1noc(C)c1NC(=O)Nc1ccc2c(c1)C(=O)N([C@H](C)CO)C[C@H](C)[C@@H](CN(C)C(=O)NC(C)C)OCCCC[C@@H](C)O2	/	/	/	13.8	/	/
CCCn1c(N2CCC(Cc3ccccc3)CC2)nc2c1c(=O)[nH]c(=O)n2C	-10.1	1.8	i	/	-27.7	35.7
CC1(C)Cc2c(C#N)c(NCC3CCCO3)nc(-c3ccco3)c2CO1 (stereo not given)	-4.6	2.3	+	/	-24.5	8.3
CCCC#Cc1ccc([C@H]2[C@@H](CO)N(C(C)=O)[C@H]2CNC(=O)C2CCCC2)cc1	/	/	/	-71.2	/	/
CC1(C)Cc2c(C#N)c(NC3CCCCC3)nc(-c3ccco3)c2CO1	-4.4	-22.3	/	/	-14.4	8.4
O=C(c1ccccc1)c1c2c(cc3sc4ccccc4[n+]13)-c1cccc3cccc-2c13	105.0*	/	i	/	53.2*	/
Cc1cccc(OCC(O)Cn2c(=N)n(CCN3CCCCC3)c3ccccc32)c1 (stereo not given)	5.4	15.5	i	/	39.1*	4.2
Cc1cc(-c2ccc(N=Nc3c(S(=O)(=O)O)cc4cc(S(=O)(=O)O)cc(N)c4c3O)c(C)c2)ccc1N=Nc1c(S(=O)(=O)O)cc2cc(S(=O)(=O)O)cc(N)c2c1O	/	-18.6	/	/	/	98.3*
CCCC(=Nc1ccccc1)C1=C(O)C(C(=O)OC)C(C)(C)CC1=O (stereo not given)	-3.5	-3.2	i	-21.7	-6.2	-3.4
O=C(NCCCN1CCN(Cc2ccccc2)CC1)C1CCN(c2nnc(-n3cccc3)s2)CC1	-14.1	32.8	i	/	11.2	18.2
CCOc1cc(CNCCO)cc(Br)c1OCc1ccccc1Cl	8.1	42.6	i	/	28.6	12.0
COc1ccc(-c2csc(N(CCCN(C)C)C(=O)c3ccc(OC)c(OC)c3)n2)cc1	5.0	/	i	-10.4	/	/
CC12COC3(C(=O)Nc4ccc(F)cc4)CC1CCC32C (stereo not given)	-0.9	-0.9	i	/	2.6	-2.2
O=C1NCN(c2ccccc2)C12CCN(CCCC(c1ccc(F)cc1)c1ccc(F)cc1)CC2	-2.1	39.8	i	-2.1	9.7	54.7*
C[C@@H]1CN([C@H](C)CO)C(=O)c2cc(NC(=O)Nc3ccccc3)ccc2O[C@@H](C)CCCCO[C@H]1CN(C)Cc1ccncc1	-2.6	/	/	-7.7	/	/
CCOC(=O)CSc1ccc2nnc(-c3cccnc3)n2n1	15.1	1.2	+	-7.8	-2.0	0.6
Cc1csc(SCC(=O)Nc2cccc3nsnc23)n1	9.1	13.4	+	/	0.4	1.4
Cc1ccc(S(=O)(=O)NCC[C@@H]2CC[C@H](NC(=O)CC3CC3)[C@@H](CO)O2)cc1	-1.0	/	/	2.3	/	/
C[C@@H]1CN([C@H](C)CO)C(=O)c2c(c3ccccc3n2C)-c2ccccc2CO[C@@H]1CN(C)C(=O)[C@H](Cc1ccccc1)N(C)C	1.0	/	/	51.1*	/	/
CCOC(=O)C(C)Sc1nc(-c2ccco2)cc(C(F)(F)F)c1C#N (stereo not given)	-3.2	3.5	+	/	1.1	23.1
Cc1[nH][nH]c(=O)c1C(c1ccc(-c2ccc(Cl)c(C(=O)O)c2)o1)c1c(C)[nH][nH]c1=O	/	/	i	-30.8	-1.1	/
CN1/C(=C\C(=O)COC(=O)c2ccccc2O)C(C)(C)c2ccccc21	3.5	0.7	i	-77.6	-17.7	2.7

Screens deposited in PubChem BioAssay by several laboratories.
